We go through nine compounds from ChEMBL document CHEMBL2016448, “Discovery of new piperidine amide triazolobenzodiazepinones as intestinal-selective CCK1 receptor agonists” (Bioorg Med Chem Lett, 2012).

By EC50 is commonly meant the concentration needed to bring the measured effect to its halfway point. In general, IC50 refers to the concentration that inhibits the measured activity by half. The logD is the decadic logarithm of the distribution of all forms, ionised or not, between an organic phase and buffer at a given pH.

The target in data set [1] is T1, Cholecystokinin receptor type A (Homo sapiens, UniProt P32238).
T1 sequence (P32238 whole entry): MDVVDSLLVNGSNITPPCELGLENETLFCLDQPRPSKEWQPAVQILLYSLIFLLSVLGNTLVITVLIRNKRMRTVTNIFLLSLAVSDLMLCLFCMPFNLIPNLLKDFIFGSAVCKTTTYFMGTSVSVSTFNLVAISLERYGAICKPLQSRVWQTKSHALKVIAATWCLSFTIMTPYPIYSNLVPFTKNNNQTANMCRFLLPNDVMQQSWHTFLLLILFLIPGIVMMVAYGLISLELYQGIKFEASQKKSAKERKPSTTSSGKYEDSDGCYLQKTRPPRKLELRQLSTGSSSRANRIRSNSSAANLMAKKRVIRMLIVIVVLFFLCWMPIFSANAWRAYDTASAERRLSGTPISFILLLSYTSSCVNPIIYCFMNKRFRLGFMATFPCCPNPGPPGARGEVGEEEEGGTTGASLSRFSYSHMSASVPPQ
The experiment in a line: Agonist activity at human CCK1 receptor assessed as increase in CCK8-induced calcium release incubated in dark for 30 mins followed by light incubation for 30 mins measured by FLIPR assay. It counts as functional. Summed up:
(§1)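 FLIPR functional assay in CHO cells expressing human CCK1R. Agonism expressed as % of the CCK-8 peptide response. Initial screen at 30 µM, with >30% counted as active. Actives then run as full dose–response. EC50 is the geometric mean of at least 2 independent experiments.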

The target in data set [2] is T2, Cholecystokinin receptor type A (Homo sapiens) (UniProt P32238).
T2 sequence (whole entry): T1 sequence (P32238 whole entry)
The experiment in a line: Agonist activity at human CCK1 receptor assessed as increase in CCK8-induced calcium release incubated in dark for 30 mins followed by light incubation for 30 mins measured by FLIPR assay relative to CCK8. The class given is functional. Summed up:
as §1

Data set [3] can be described thus: Intrinsic clearance in human microsomes. It counts as ADME, Microsome. The essentials:
(§2)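 Intrinsic clearance measured in human liver microsomes. The free value is corrected for microsomal binding.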

Data set [4] deals with T1, Cholecystokinin receptor type A. The experiment in a line: Displacement of [125I]-CCK-8 from human CCK1 receptor expressed in CHO cells after 90 mins by liquid scintillation counting. For orientation: Displacement assays read how much labelled ligand stays bound in the presence of the test substance.
Data set [5] in a line: Lipophilicity, log D of the compound at pH 7.4. The class given is physicochemical. As to conditions: buffer, read-out: logD.
Data set [6] in a line: Free intrinsic clearance in human microsomes. It counts as ADME, Microsome. The essentials:
as §2

A further data set deals with Mus musculus. As to the kind of experiment: Antiobesity in C57Bl/6J mouse assessed as reduction in gall bladder weight at 0.6 mg/kg, po measured after 1 hr relative to control. The class given is functional. Further details: scale not given: the % may be the effect or the level left.
A short description of data set [7]: Drug excretion in Sprague-Dawley rat bile at 1 mg/kg, iv measured after 24 hrs. The settings on record: read-out: Ae. Further details: dose 1 mg/kg, route intravenous. The class given is ADME, organism-based. The essentials: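 Bile-cannulated rats dosed iv at 1 mg/kg. Bile collected over 24 h and % of dose excreted into bile determined.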

Structures are written as SMILES.

Consider `CC(C)C1CCCCN1C(=O)CN1C(=O)C(Cc2c[nH]c3ccccc23)c2nnc(-c3ccccc3)n2-c2ccccc21` (mixture of isomers), for which the 50% effective concentration (EC50) in data set [1] amounted to 494 nM. Further, in data set [2], the Efficacy is 95%. In data set [3], this compound displayed a clearance of 220 µL/min/mg. The compound further had an IC50 in data set [4] of 80.1 nM.

With `CCC1CCCCN1C(=O)CN1C(=O)C(Cc2c[nH]c3ccccc23)c2nnc(-c3ccccc3)n2-c2ccccc21` (mixture of isomers), the EC50 in data set [1] is 400 nM. Moreover, the Efficacy in data set [2] is 78%. In data set [3], this compound returned a clearance of more than 300 µL/min/mg. Further, in data set [4], the 50% inhibitory concentration (IC50) was 36.9 nM.

For the compound `O=C1C(Cc2c[nH]c3ccccc23)c2nnc(-c3ccccc3)n2-c2ccccc2N1CC(=O)N1CCCC1Cc1ccccn1` (mixture of isomers), the EC50 in data set [1] was 560 nM. In data set [2], the Efficacy amounted to 86%. Further, in data set [3], the clearance was 212 µL/min/mg. The IC50 in data set [4] came to 373 nM.

In the case of `O=C1C(Cc2c[nH]c3ccccc23)c2nnc(-c3ccccc3)n2-c2ccccc2N1CC(=O)N1CCCCC1CC1CCCCC1` (mixture of isomers), the EC50 in data set [1] was 256 nM. Further, the Efficacy in data set [2] turned out to be 88%. The clearance in data set [3] came out at 76 µL/min/mg. Also, the IC50 in data set [4] was found to be 4.24 nM.

In the case of `O=C1[C@@H](Cc2n[nH]c3ccccc23)c2nnc(-c3ccccc3)n2-c2ccccc2N1CC(=O)N1CCCCC1Cc1ccccc1` (some centres not stated), in data set [1], the concentration for a half-maximal effect (EC50) turned out to be 12.9 nM. Moreover, the Efficacy in data set [2] was determined as 103%. Besides, the logD in data set [5] was found to be 4.6. The CL free in data set [6] was determined as 846 µL/min/mg. Further, in the data set with Mus musculus, the Activity was 91%. The dose excreted at 24 h in data set [7] turned out to be 0.32%. Besides, the IC50 in data set [4] came to 36 nM.

Consider `Cc1cccc(CC2CCCCN2C(=O)CN2C(=O)[C@@H](Cc3n[nH]c4ccccc34)c3nnc(-c4ccccc4)n3-c3ccccc32)c1` (some centres not stated), for which the EC50 in data set [1] was 669 nM. For the same compound, in data set [2], the Efficacy is 75%. Also, the pH-dependent lipophilicity (logD) in data set [5] was 5.1. Moreover, in data set [4], the IC50 came to 87.6 nM.

For `O=C1C(Cc2c[nH]c3ccccc23)c2nnc(-c3ccccc3)n2-c2ccccc2N1CC(=O)N1CCCCC1Cc1ccncc1` (mixture of isomers), the EC50 in data set [1] worked out at 421 nM. Moreover, in data set [2], the Efficacy was determined as 89%. This compound also returned a clearance in data set [3] of 111 µL/min/mg. The IC50 in data set [4] worked out at 340 nM.

Consider `COCCC1CCCCN1C(=O)CN1C(=O)[C@@H](Cc2n[nH]c3ccccc23)c2nnc(-c3ccccc3)n2-c2ccccc21` (single isomer, unassigned), for which the EC50 in data set [1] stood at 2.7 nM. In addition, in data set [2], the Efficacy is 100%. Moreover, the log distribution coefficient (logD) in data set [5] came out at 3.1. Further, the CL free in data set [6] was determined as 154 µL/min/mg. In the data set on Mus musculus, the Activity was found to be 85%. Moreover, the dose excreted at 24 h in data set [7] stood at 0.26%. In data set [4], this compound had an IC50 of 9.9 nM.

For `O=C1C(Cc2c[nH]c3ccccc23)c2nnc(-c3ccccc3)n2-c2ccccc2N1CC(=O)N1CCCCC1Cc1ccccn1` (mixture of isomers), the 50% effective concentration (EC50) in data set [1] worked out at 31.9 nM. Moreover, in data set [2], the Efficacy is 105%. The compound also had a clearance in data set [3] of 114 µL/min/mg. Moreover, the half-inhibitory concentration (IC50) in data set [4] was found to be 93.3 nM.
